Series [1] concerns the target Eukaryotic translation initiation factor 2-alpha kinase 1 (Homo sapiens) (UniProt Q9BQI3). Description: Activation of HRI in human CRL2813 cells assessed as increase in CHOP protein expression at 5 uM after 8 hrs by Western blot analysis. The series is classed as cell-based. In short, it runs like this:
(§1)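 CRL-2813 cells at 70% confluence in serum-containing, antibiotic-free medium; treated at 5 μM for 8 h. Lysed in M-PER on ice for 30 min, equal protein by BCA, SDS-PAGE and immunoblot for CHOP, cyclin D1 and β-actin. Blots representative of three independent experiments.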

In series [2] the target is Eukaryotic translation initiation factor 2-alpha kinase 1 (Mus musculus) (UniProt Q9Z2R9). Description: Activation of HRI in mouse KLN cells transfected with 5'UTR of ATF-4 mRNA fused firefly luciferase mRNA and 5'UTR lacking uORF fused renila luciferase mRNA assessed as increase in eIF2alpha phosphorylation by measuring ratio of firefly luciferase to renila luciferase at 5 uM after 16 hrs. The series is classed as cell-based.
Eukaryotic translation initiation factor 2-alpha kinase 1 (Mus musculus), sequence (Q9Z2R9 whole entry, the tested form may be a part): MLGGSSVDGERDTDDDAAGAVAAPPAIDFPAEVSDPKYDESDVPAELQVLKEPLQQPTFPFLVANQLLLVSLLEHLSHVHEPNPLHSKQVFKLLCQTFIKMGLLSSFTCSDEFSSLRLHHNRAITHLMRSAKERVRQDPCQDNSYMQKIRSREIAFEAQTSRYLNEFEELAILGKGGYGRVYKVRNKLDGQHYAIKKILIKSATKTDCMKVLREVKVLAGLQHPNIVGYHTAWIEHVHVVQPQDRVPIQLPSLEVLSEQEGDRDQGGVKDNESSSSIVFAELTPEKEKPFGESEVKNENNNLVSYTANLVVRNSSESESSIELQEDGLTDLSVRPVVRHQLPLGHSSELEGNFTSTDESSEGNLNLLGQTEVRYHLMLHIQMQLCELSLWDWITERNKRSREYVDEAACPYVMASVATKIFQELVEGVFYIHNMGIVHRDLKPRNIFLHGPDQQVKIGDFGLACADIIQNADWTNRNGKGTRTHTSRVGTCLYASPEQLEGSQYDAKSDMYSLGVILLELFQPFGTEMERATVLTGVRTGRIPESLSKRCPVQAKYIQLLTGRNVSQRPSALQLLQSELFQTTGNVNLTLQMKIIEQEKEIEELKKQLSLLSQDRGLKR

Series [3] is described as follows: Antiproliferative activity against human CRL2813 cells after 5 days by sulforhodamine B assay. The class given is functional, cell-based. To be noted: CRL2813, 120 h. The procedure, abridged:
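CRL-2813 melanoma cells grown 5 days with 0.5–20 μM compound, then fixed in cold 10% TCA and stained with sulforhodamine B. Bound dye measured. Growth % = 100×(T−T0)/(C−T0), with T0 at time zero. IC50 is the concentration giving 50% growth inhibition.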

Series [4] deals with Eukaryotic translation initiation factor 2-alpha kinase 1 (Homo sapiens) (UniProt Q9BQI3). As to the kind of experiment: Activation of HRI in human CRL2813 cells assessed as increase in eIF2alpha phosphorylation at 5 uM after 2 hrs by Western blot analysis. The series is classed as cell-based. The procedure, abridged:
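Adherent CRL-2813 melanoma cells exposed to 5 μM for 2 h. Lysates immunoblotted with anti-phosphoserine-51 eIF2α and anti-total eIF2α antibodies after BCA normalization and SDS-PAGE. Gels representative of three independent experiments.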

The target of series [5] is Eukaryotic translation initiation factor 2-alpha kinase 1 (Mus musculus) (UniProt Q9Z2R9). Description: Activation of HRI in mouse KLN cells transfected with 5'UTR of ATF-4 mRNA fused firefly luciferase mRNA and 5'UTR lacking uORF fused renila luciferase mRNA assessed as increase in eIF2alpha phosphorylation by measuring ratio of firefly luciferase to renila luciferase after 16 hrs. The series is classed as cell-based.

Series [6] shares this target. As to the kind of experiment: Activation of HRI in mouse KLN cells transfected with 5'UTR of ATF-4 mRNA fused firefly luciferase mRNA and 5'UTR lacking uORF fused renila luciferase mRNA assessed as increase in eIF2alpha phosphorylation by measuring ratio of firefly luciferase to renila luciferase at 1.25 uM after 16 hrs. The class given is cell-based.
The target in series [7] is Eukaryotic translation initiation factor 2-alpha kinase 1 (Homo sapiens) (UniProt Q9BQI3). As to the kind of experiment: Activation of HRI in human CRL2813 cells assessed as induction of CHOP mRNA level at 5 uM by real-time PCR relative to 18S RNA. The class given is cell-based. In short, it runs like this: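 Fold induction of CHOP mRNA in cells treated at 5 μM, normalized to 18S RNA and expressed relative to DMSO (set to 1). Triplicate samples, three independent experiments, mean ± SEM.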
Eukaryotic translation initiation factor 2-alpha kinase 1 (Homo sapiens), sequence (Q9BQI3 whole entry): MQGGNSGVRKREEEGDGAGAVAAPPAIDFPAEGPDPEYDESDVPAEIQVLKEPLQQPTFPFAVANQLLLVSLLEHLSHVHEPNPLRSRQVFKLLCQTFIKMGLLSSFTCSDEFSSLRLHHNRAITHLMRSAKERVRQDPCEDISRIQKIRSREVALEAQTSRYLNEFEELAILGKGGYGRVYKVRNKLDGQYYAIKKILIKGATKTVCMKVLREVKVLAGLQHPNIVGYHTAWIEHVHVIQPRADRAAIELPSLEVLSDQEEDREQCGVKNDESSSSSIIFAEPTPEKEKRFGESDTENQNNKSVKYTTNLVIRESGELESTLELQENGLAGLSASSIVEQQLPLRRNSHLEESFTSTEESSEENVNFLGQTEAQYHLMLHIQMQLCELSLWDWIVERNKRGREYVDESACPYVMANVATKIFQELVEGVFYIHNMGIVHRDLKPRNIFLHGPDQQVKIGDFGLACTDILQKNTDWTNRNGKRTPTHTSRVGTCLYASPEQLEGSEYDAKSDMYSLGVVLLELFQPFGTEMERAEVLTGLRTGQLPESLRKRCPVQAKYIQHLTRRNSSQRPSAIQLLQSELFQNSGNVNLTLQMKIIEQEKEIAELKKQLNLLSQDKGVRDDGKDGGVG

Series [8] has the same target. As to the kind of experiment: Activation of HRI in human CRL2813cells assessed as decrease in cyclin D1 protein expression at 5 uM after 8 hrs by Western blot analysis. In short, it runs like this: as §1
Series [9] can be described thus: Effect on beta actin protein expression in human CRL2813 cells at 5 uM after 8 hrs by Western blot analysis. The series is classed as ADME, cell-based. To be noted: crl2813, 8 h. The procedure, abridged: as §1

This note sets out measurements from ChEMBL document CHEMBL4011623, “Development of 1-((1,4-trans)-4-Aryloxycyclohexyl)-3-arylurea Activators of Heme-Regulated Inhibitor as Selective Activators of the Eukaryotic Initiation Factor 2 Alpha (eIF2α) Phosphorylation Arm of the Integrated Endoplasmic Reticulum Stress Response” (J Med Chem, 2017).

Active and inactive are the calls of the source. The rule behind the calls is not given here.

Consider `O=C(Nc1cccc(C(F)(F)F)c1)N[C@H]1CC[C@H](Oc2ccc(C(F)(F)F)cc2)CC1`, for which the outcome in series [1], in series [4] and in [8] was Active. The Ratio in series [2] is 10.2; in [6], 3.23. In [3], this compound came in with an IC50 of 540 nM. Besides, the Activity entry is “Dose-dependent effect” in series [5] and “Non-Toxic” in series [9]. The fold change (FC) in [7] amounted to 4.72.
With `N#Cc1ccc(NC(=O)N[C@H]2CC[C@H](Oc3ccc(C(F)(F)F)cc3)CC2)cc1`, the result in series [1], in [4] and in series [8] was Active. Besides, the Ratio came to 11.6 in series [2] and 3.38 in series [6]. Also, in series [3], the IC50 was found to be 490 nM. Further, the Activity entry in series [5] was “Dose-dependent effect”; in series [9], “Non-Toxic”. Further, the fold change (FC) in [7] was determined as 12.8.
With `N#Cc1cc(C(F)(F)F)ccc1O[C@H]1CC[C@H](NC(=O)Nc2cccc(C(F)(F)F)c2)CC1`, the values for the Ratio in [2] and in series [6] were 6.3 and 1.01, respectively. In addition, the IC50 in series [3] was 1470 nM. The Activity entry in series [5] was “Dose-dependent effect”.
The like results for `N#Cc1ccc(O[C@H]2CC[C@H](NC(=O)Nc3cccc(C(F)(F)F)c3)CC2)cc1` were, in that order, 3.23, 0.92, 6060 nM and “Dose-dependent effect”.
Turning to `NC(=O)c1cc(C(F)(F)F)ccc1O[C@H]1CC[C@H](NC(=O)Nc2cccc(OC(F)(F)F)c2)CC1`, the values for the Ratio in series [2] and in series [6] were 5.13 and 0.88, respectively. This compound also came in with an IC50 in [3] of 1530 nM. In addition, the Activity result in series [5] is “Dose-dependent effect”.
Regarding `O=C(Nc1cccc(C(F)(F)F)c1)N[C@H]1CC[C@H](Oc2ccc(OC(F)(F)F)cc2)CC1`, the results for the Ratio in series [2] and in series [6] were 10.1 and 3.37, respectively. 820 nM corresponded to half-maximal inhibition in series [3] (IC50).
As to `CC(=O)Nc1cc(C(F)(F)F)ccc1O[C@H]1CC[C@H](NC(=O)Nc2cccc(OC(F)(F)F)c2)CC1`, the results for the Ratio in series [2] and in [6] were 4.31 and 0.85, respectively. In [3], this compound showed an IC50 of 1500 nM. The Activity result in [5] was “Dose-dependent effect”.
For `O=C(Nc1ccc(Oc2ccc(C(F)(F)F)cc2)cc1)Nc1cccc(OC(F)(F)F)c1` the same measures were 6.73, 2.37, 500 nM and “Dose-dependent effect”.
In the case of `O=C(Nc1cccc(C(F)(F)F)c1)N[C@H]1CC[C@H](Oc2ccc(C(F)(F)F)cc2[N+](=O)[O-])CC1`, the Ratio in series [2] was determined as 3.28; in [6], 0.96. Moreover, in series [3], the IC50 stood at 5510 nM. Moreover, the Activity entry in [5] was “Dose-dependent effect”.
For the compound `N#Cc1ccc(NC(=O)N[C@H]2CC[C@H](Oc3ccc(C#N)cc3)CC2)cc1`, the Ratio in series [2] came out at 1.38; in series [6], 1.03. Half-maximal inhibition in series [3] (IC50) required 9030 nM. Besides, in series [5], the Activity result is “Dose-dependent effect”.
For `O=C(Nc1ccc(Oc2ccc(C(F)(F)F)cc2)cc1)Nc1cccc(C(F)(F)F)c1` the same measures were 8.99, 3.31, 440 nM and “Dose-dependent effect”.
For the compound `NC(=O)c1cc(O[C@H]2CC[C@H](NC(=O)Nc3cccc(OC(F)(F)F)c3)CC2)ccc1C(F)(F)F`, the Ratio came out at 1.57 in series [2] and 1.04 in [6]. Further, in [3], half-maximal inhibition (IC50) was put at 3660 nM. Further, the Activity result in [5] was “Dose-dependent effect”.
`N#Cc1cccc(NC(=O)N[C@H]2CC[C@H](Oc3ccc(C(F)(F)F)cc3)CC2)c1`: the values for the Ratio in [2] and in series [6] were 7 and 0.96, respectively. In series [3], this compound yielded an IC50 of 940 nM. Besides, in [5], the Activity result is “Dose-dependent effect”.
With `NC(=O)c1cc(O[C@H]2CC[C@H](NC(=O)Nc3cccc(C(F)(F)F)c3)CC2)ccc1C(F)(F)F`, the Ratio in [2] came out at 1.12; in series [6] it was 0.79. Also, the midpoint of inhibition in [3], the IC50, lay at 3360 nM. Moreover, the Activity entry in series [5] was “Dose-dependent effect”.
For `CC(=O)Nc1cc(C(F)(F)F)ccc1O[C@H]1CC[C@H](NC(=O)Nc2cccc(C(F)(F)F)c2)CC1` the same measures were 3.9, 0.84, 1460 nM and “Dose-dependent effect”.
On to `NC(=O)c1cc(C(F)(F)F)ccc1O[C@H]1CC[C@H](NC(=O)Nc2cccc(C(F)(F)F)c2)CC1`, for which the Ratio came out at 1.49 in series [2] and 0.91 in series [6]. Also, in [3], the IC50 stood at 2760 nM. Moreover, the Activity entry in series [5] is “Dose-dependent effect”.
The like results for `N#Cc1ccc(O[C@H]2CC[C@H](NC(=O)Nc3cccc(C#N)c3)CC2)cc1` were, in that order, 1.15, 1.01, 8200 nM and “Dose-dependent effect”.
As to `N#Cc1ccc(NC(=O)N[C@H]2CC[C@H](Oc3ccc(C(F)(F)F)cc3)CC2)cc1C#N`, the result in series [1], in series [4] and in series [8] was Active. The results for the Ratio in series [2] and in [6] were 7.75 and 5.54, respectively. In series [3], this compound returned an IC50 of 2010 nM. In addition, the Activity result in [5] was “Dose-dependent effect”; in series [9], “Non-Toxic”. The fold change (FC) in series [7] amounted to 6.21.
With `N#Cc1cc(C#N)cc(NC(=O)N[C@H]2CC[C@H](Oc3ccc(C(F)(F)F)cc3)CC2)c1`, the Ratio in series [2] stood at 2.36; in [6], 1.51. Besides, inhibition in series [3] was half-maximal at 3680 nM (IC50). For the same compound, the Activity entry in series [5] is “Dose-dependent effect”.
`O=C(Nc1cccc(OC(F)(F)F)c1)N[C@H]1CC[C@H](Oc2ccc(C(F)(F)F)cc2)CC1`: the result in series [1], in series [4] and in series [8] was Active. Moreover, the Ratio came to 13.6 in series [2] and 5.2 in series [6]. In [3], this compound came in with an IC50 of 920 nM. Further, the Activity result in series [5] is “Dose-dependent effect”; in series [9], “Non-Toxic”. For the same compound, the fold change (FC) in [7] came to 11.9.
Turning to `O=C(Nc1cccc(C(F)(F)F)c1)N[C@H]1CC[C@H](Oc2ccc(C(F)(F)F)cn2)CC1`, the figures for the Ratio in series [2] and in series [6] were 6.11 and 1.02, respectively. The compound also displayed an IC50 in series [3] of 1570 nM. Also, in [5], the Activity entry is “Dose-dependent effect”.
For `O=C(Nc1cc(C(F)(F)F)cc(C(F)(F)F)c1)N[C@H]1CC[C@H](Oc2ccc(C(F)(F)F)cc2)CC1`, the result in series [1], in series [4] and in series [8] was Active. Further, the Ratio in series [2] was determined as 30.7; in series [6], 8.58. For the same compound, half-maximal inhibition in [3] (IC50) was put at 450 nM. Besides, the Activity entry in series [5] is “Dose-dependent effect”; in series [9] it was “Non-Toxic”. Also, in [7], the fold change (FC) amounted to 14.5.
`O=C(Nc1cccc(OC(F)(F)F)c1)N[C@H]1CC[C@H](Oc2ccc(OC(F)(F)F)cc2)CC1`: the results for the Ratio in [2] and in series [6] were 10.7 and 2.87, respectively. The compound also had an IC50 in series [3] of 1450 nM. Besides, in [5], the Activity entry is “Dose-dependent effect”.
